For assay [1], the system named is HMNC. Kind of assay: Immunomodulatory activity in wild type C57BL/6 mouse HMNC cells assessed as reduction in IL-17 secretion at 25 nM after 72 hrs by ELISA. The assay is classed as functional, cell-based. The essentials:
(§1)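 Hepatic mononuclear cells from C57BL/6 mice were isolated on Percoll and grown in RPMI-1640 with 10% FBS, L-glutamine and 2-mercaptoethanol. Cells (2 × 10^5) were stimulated 72 h with 25 nM glycolipid. Supernatant cytokines were measured by sandwich ELISA: overnight 4 °C sample incubation, biotinylated antibody, streptavidin-HRP, TMB, A450. Assays were run in triplicate and repeated 2−3 times; mean ± SD.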
On the technique in general: In an ELISA, binding on a coated surface is turned into a signal by an enzyme label.

In assay [2] the test system is HMNC. Put plainly: Immunomodulatory activity in wild type C57BL/6 mouse HMNC cells assessed as reduction in IFN-gamma secretion at 25 nM after 72 hrs by ELISA. The format is functional, cell-based. The method, boiled down:
as §1

In assay [3] the test system is HMNC. Kind of assay: Immunomodulatory activity in wild type C57BL/6 mouse HMNC cells assessed as increase in IL-4 secretion at 25 nM after 72 hrs by ELISA. The assay is classed as functional, cell-based. The method, boiled down:
as §1

The species named for assay [4] is Mus musculus. Put plainly: Antiautoimmune disease activity in wild type C57BL/6 mouse experimental autoimmune encephalitis model assessed as reduction in disease pathogenicity at 2 ug, […] as single dose measured up to 30 days. The assay is classed as functional, organism-based. The method, boiled down: (§2)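 Wild-type B6 mice received 2D2 TCR-transgenic lymphocytes containing 1 × 10^6 Va3.2+Vβ11+ CD4+ T cells via the tail vein. After 24 h, mice were immunized sc in each flank with 200 μg MOG35−55 in incomplete Freund's adjuvant with 200 μg M. tuberculosis. Pertussis toxin was given ip on day 0 and day 2. A single 2 μg dose was mixed into the antigen emulsion at immunization. EAE clinical score was followed; n = 8/group from two experiments, mean ± SEM.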

Assay [5] relates to Mus musculus. Put plainly: Immunomodulatory activity in PMA- and ionomycin-stimulated wild type C57BL/6 mouse HMNC cells assessed as reduction in IFN-gamma cytokine in cell culture supernatant at 2 ug, ip administered as single dose measured 22 days post immunization by ELISA relative to vehicle-treated control. The assay is classed as functional, organism-based. The essentials: (§3)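 Spinal cord mononuclear cells were isolated at day 22 by Percoll gradient and restimulated 4 h with PMA 50 ng/mL plus ionomycin 1 μg/mL. Supernatant cytokines were measured by sandwich ELISA using capture antibody, biotinylated detection antibody, streptavidin-HRP and TMB. Data are mean ± SD of individual mice, n = 3−4/group.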

Assay [6] relates to Mus musculus. Kind of assay: Immunomodulatory activity in PMA- and ionomycin-stimulated wild type C57BL/6 mouse HMNC cells assessed as reduction in IL-17 cytokine in cell culture supernatant at 2 ug, ip administered as single dose measured 22 days post immunization by ELISA relative to vehicle-treated control. The format is functional, organism-based. The method, boiled down:
as §3

Assay [7] concerns Mus musculus. Kind of assay: Immunomodulatory activity in PMA- and ionomycin-stimulated wild type C57BL/6 mouse HMNC cells assessed as inhibition of Th17 differentiation of MOG-specific CD4+ T cells at 2 ug, ip administered as single dose measured 22 days post immunization by brefeldin A staining-based flow cytometric analysis. The assay is classed as functional, organism-based. The essentials: (§4)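 At 22 days post-immunization, mice were perfused with cold PBS. Lumbar spinal cord was minced, digested and homogenized, and mononuclear cells were taken from the 30−70% Percoll interface. Cells were restimulated 4 h with PMA 50 ng/mL and ionomycin 1 μg/mL, with brefeldin A 1 μg/mL for the last 2 h. Cells were surface-stained, fixed in 4% PFA, permeabilized with Triton buffer, stained for CD4, IL-17 and IFN-γ, and analyzed by flow cytometry.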

For assay [8], the system named is Mus musculus. Kind of assay: Immunomodulatory activity in PMA- and ionomycin-stimulated wild type C57BL/6 mouse HMNC cells assessed as inhibition of Th1 differentiation of MOG-specific CD4+ T cells at 2 ug, ip administered as single dose measured 22 days post immunization by brefeldin A staining-based flow cytometric analysis. The assay is classed as functional, organism-based. The essentials: as §4

The species named for assay [9] is Mus musculus. Kind of assay: Antiautoimmune disease activity in wild type C57BL/6 mouse experimental autoimmune encephalitis model assessed as delay in disease onset at 2 ug, […] as single dose measured up to 30 days. The assay is classed as functional, organism-based. The essentials:
as §2

Assay [10] relates to Mus musculus. Kind of assay: In vivo immunomodulatory activity in wild type C57BL/6 mouse assessed as IL-4 level in serum at 2 ug, iv administered as single dose measured at >2 hrs. The format is functional, organism-based. The essentials:
(§5)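 Mice were given a single intravenous injection of 2 μg glycolipid, and serum was collected at set times after injection. Serum cytokines were measured by sandwich ELISA: plates coated with anti-cytokine antibody and blocked with 1% BSA, serum incubated overnight at 4 °C, then biotinylated antibody, streptavidin-HRP and TMB, with absorbance read at 450 nm.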

For assay [11], the system named is Mus musculus. Put plainly: In vivo immunomodulatory activity in wild type C57BL/6 mouse assessed as decrease in IFN-gamma level in serum at 2 ug, iv administered as single dose measured after 12 to 24 hrs. The format is functional, organism-based. The essentials: as §5
Assay [12] relates to Mus musculus. Kind of assay: In vivo immunomodulatory activity in wild type C57BL/6 mouse assessed as IL-4 level in serum at 2 ug, iv administered as single dose measured at 2 hrs. The assay is classed as functional, organism-based. The essentials: as §5
The test system of assay [13] is Mus musculus. Put plainly: Antiautoimmune disease activity in wild type C57BL/6 mouse experimental autoimmune encephalitis model assessed as reduction in mononuclear cells infiltration into white matter at 2 ug, ip administered as single dose measured on day 18 post immunization by H & E staining-based analysis relative to vehicle-treated control. The format is functional, organism-based.

For assay [14], the system named is Mus musculus. Put plainly: In vivo immunomodulatory activity in wild type C57BL/6 mouse assessed as decrease in IL-17 level in serum at 2 ug, iv administered as single dose measured at 12 to 24 hrs. The assay is classed as functional, organism-based. The method, boiled down:
as §5

The structures appear in SMILES notation. Active and inactive are the calls of the source. The rule behind the calls is not given here.

The values that follow come from ChEMBL document CHEMBL2429747, “Synthesis and biological evaluation of α-galactosylceramide analogues with heteroaromatic rings and varying positions of a phenyl group in the sphingosine backbone” (J Med Chem, 2013).

With `CCCCCCCCCCCCCCCCCCCCCCCCCC(=O)N[C@@H](CO[C@H]1O[C@H](CO)[C@H](O)[C@H](O)[C@H]1O)[C@H](O)[C@H](O)c1cnn(Cc2ccc(CCCCCC)cc2)c1`, the result in the assay on HMNC [1], with HMNC [2] and in the assay with HMNC [3] was Active.
Take `CCCCCCCCCCCCCCCCCCCCCCCCCC(=O)N[C@@H](CO[C@H]1O[C@H](CO)[C@H](O)[C@H](O)[C@H]1O)[C@H](O)[C@H](O)c1cnn(CCCCc2ccc(CCC)cc2)c1`: the outcome in the assay on HMNC [1], with HMNC [2] and in the assay on HMNC [3] was Active.
Turning to `CCCCCCCCCCCCCCCCCCCCCCCCCC(=O)N[C@@H](CO[C@H]1O[C@H](CO)[C@H](O)[C@H](O)[C@H]1O)[C@H](O)[C@H](O)CCCCCCCCCCCCCC`, the outcome in the assay listed under Mus musculus [4] and in the assay with Mus musculus [12] was Active. Further, the result in the assay on Mus musculus [5], with Mus musculus [6], in the assay with Mus musculus [7], in the assay on Mus musculus [8], in the assay listed under Mus musculus [9] and in the assay on Mus musculus [10] was inactive. Moreover, in the assay on Mus musculus [11], the result was inactive.
As to `CCCCCCCCCCCCCCCCCCCCCCCCCC(=O)N[C@@H](CO[C@H]1O[C@H](CO)[C@H](O)[C@H](O)[C@H]1O)[C@H](O)[C@H](O)c1cnn(CCCCCCc2ccc(C)cc2)c1`, the outcome in the assay with HMNC [1], in the assay with HMNC [2] and in the assay with HMNC [3] was Active.
Turning to `CCCCCCCCCCCCCCCCCCCCCCCCCC(=O)N[C@@H](CO[C@H]1O[C@H](CO)[C@H](O)[C@H](O)[C@H]1O)[C@H](O)[C@H](O)c1cnn(CCCc2ccc(CCCC)cc2)c1`, the outcome in the assay filed under Mus musculus [4], in the assay on Mus musculus [5], in the assay on Mus musculus [6], in the assay with Mus musculus [7], with Mus musculus [8] and in the assay with Mus musculus [13] was Active. In addition, the result in the assay filed under Mus musculus [9], in the assay on Mus musculus [14], with Mus musculus [12], in the assay on HMNC [1], in the assay with HMNC [2] and in the assay on HMNC [3] was Active. Further, the outcome in the assay with Mus musculus [10] and in the assay on Mus musculus [11] was inactive.
For `CCCCCCCCCCCCCCCCCCCCCCCCCC(=O)N[C@@H](CO[C@H]1O[C@H](CO)[C@H](O)[C@H](O)[C@H]1O)[C@H](O)[C@H](O)c1cnn(CCCCCCCc2ccccc2)c1`, the outcome in the assay on HMNC [1], in the assay with HMNC [2] and in the assay on HMNC [3] was Active.
Take `CCCCCCCCCCCCCCCCCCCCCCCCCC(=O)N[C@@H](CO[C@H]1O[C@H](CO)[C@H](O)[C@H](O)[C@H]1O)[C@H](O)[C@H](O)c1cnn(CCCCCc2ccc(CC)cc2)c1`: the outcome in the assay with HMNC [1], in the assay with HMNC [2] and in the assay on HMNC [3] was Active.
For the compound `CCCCCCCCCCCCCCCCCCCCCCCCCC(=O)N[C@@H](CO[C@H]1O[C@H](CO)[C@H](O)[C@H](O)[C@H]1O)[C@H](O)[C@H](O)c1cnn(CCc2ccc(CCCCC)cc2)c1`, the result in the assay with HMNC [1], in the assay on HMNC [2] and in the assay with HMNC [3] was inactive.
